Measured values published in ChEMBL document CHEMBL3244060, “Methotrexate analogues. 8. Synthesis and biological evaluation of bisamide derivatives as potential prodrugs” (J Med Chem, 1977).
In brackets after ≈: the same amount, converted by molar mass. Activity calls are given as the source filed them. The calls are words filed in the database; no cut-off is given here.

Tests used:
L1210 [1] = assay: Antitumor activity against mouse L1210 cells allografted in mouse assessed as increase in life span at 225 mg/kg, ip qd administered every 3 days for 7 days relative to control; format: functional; conditions: route intraperitoneal
Summary of the method: (§1)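 L1210 cells (10^5) implanted ip in mice on day 0. Compounds given ip in 10% Tween 80 on days 1, 4 and 7, at doses from 15 to 525 mg/kg. Methotrexate was given as the disodium salt in aqueous solution. Groups had 5 treated and 10-15 control animals. %ILS = 100 × (T − C)/C, where T and C are median survival days of treated and control mice.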

L1210 [2] = assay: Antitumor activity against mouse L1210 cells allografted in mouse assessed as increase in life span at 350 mg/kg, ip qd administered every 3 days for 7 days relative to control; format: functional; conditions: route intraperitoneal; summary of the method: as §1
[3] = biological target: Dihydrofolate reductase (Lactobacillus casei) (UniProt P00381); assay: Inhibition of methotrexate-resistant Lactobacillus casei ATCC 7469 dihydrofolate reductase; conditions: Lacticaseibacillus casei
Serum [4] = assay: Prodrug conversion in rat whole serum assessed as formation of methotrexate at 0.006 g measured up to 24 hrs by TLC analysis; format: ADME
Summary of the method: (§2)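 Fresh rat serum 0.9 mL plus compound 0.006 g in 0.1 mL Me2SO, incubated at 37 °C with gentle shaking for up to 24 h. Cooled on ice, diluted 1.5-fold with methanol to precipitate protein, centrifuged. Supernatant run on fluorescent cellulose TLC developed with 0.5 M phosphate buffer pH 7.4 to detect parent compound and metabolites.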

L1210 [5] = assay: Antitumor activity against mouse L1210 cells allografted in mouse assessed as median survival time at 225 mg/kg, ip qd administered every 3 days for 7 days; format: functional; conditions: route intraperitoneal
Summary of the method: (§3)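 Mice were inoculated ip with 10^5 L1210 leukemia cells on day 0. Dosing was ip on days 1, 4 and 7 in 10% Tween 80, with the methotrexate disodium salt in water, over 15–525 mg/kg. Survival was recorded in days as the range and median per group, with 5 treated and 10-15 untreated controls.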

L1210 [6] = assay: Antitumor activity against mouse L1210 cells allografted in mouse assessed as median survival time at 525 mg/kg, ip qd administered every 3 days for 7 days; format: functional; conditions: route intraperitoneal; summary of the method: as §3
CCRF-CEM = assay: Cytotoxicity against human CCRF-CEM cells assessed as growth inhibition; format: functional; conditions: read-out: ID50 (the source's name)
L1210 [7] = assay: Antitumor activity against mouse L1210 cells allografted in mouse assessed as increase in life span at 150 mg/kg, ip qd administered every 3 days for 7 days relative to control; format: functional; conditions: route intraperitoneal; summary of the method: as §1
L1210 [8] = assay: Antitumor activity against mouse L1210 cells allografted in mouse assessed as median survival time at 150 mg/kg, ip qd administered every 3 days for 7 days; format: functional; conditions: route intraperitoneal; summary of the method: as §3
L1210 [9] = assay: Antitumor activity against mouse L1210 cells allografted in mouse assessed as increase in life span at 525 mg/kg, ip qd administered every 3 days for 7 days relative to control; format: functional; conditions: route intraperitoneal; summary of the method: as §1
L1210 [10] = assay: Antitumor activity against mouse L1210 cells allografted in mouse assessed as median survival time at 350 mg/kg, ip qd administered every 3 days for 7 days; format: functional; conditions: route intraperitoneal; summary of the method: as §3
L1210 [11] = assay: Antitumor activity against mouse L1210 cells allografted in mouse assessed as increase in life span at 15 to 525 mg/kg, ip qd administered every 3 days for 7 days; format: functional, organism-based
Summary of the method: (§4)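 Mice inoculated ip with 10^5 L1210 cells on day 0. Test agents injected ip in 10% Tween 80 on days 1, 4 and 7; doses 15 to 525 mg/kg. Positive control given as disodium salt in aqueous solution. Test groups of 5, control groups of 10-15. Median survival scored; %ILS = 100 × (T − C)/C.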

Mus musculus = assay: Toxicity in mouse allografted with mouse L1210 cells at 15 to 525 mg/kg, ip qd administered every 3 days for 7 days; format: organism-based; set-up: dose 15-525 mg/kg, route intraperitoneal; conditions: in vivo; summary of the method: as §4
[12] = Cytotoxicity against RBL cells assessed as growth inhibition; format: functional; conditions: Rattus norvegicus, read-out: ID50 (the source's name)
Plasma [13] = assay: Drug level in mouse plasma treated with methotrexate bis(benzylamide) at 100 mg/kg, ip measured after 6 to 24 hrs by TLC analysis; format: ADME, organism-based; set-up: dose 100 mg/kg, route intraperitoneal; conditions: in vivo
Summary of the method: (§5)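 Normal mice received a single ip dose of 100 mg/kg in 10% Tween 80. One animal was killed at 6 h and one at 24 h. Blood was taken by ocular puncture with a heparinized syringe and the red cells spun down. Plasma 0.2 mL was cooled on ice and diluted with methanol 0.4 mL to precipitate protein, then centrifuged. Analysed by cellulose TLC developed in 0.5 M phosphate buffer pH 7.4.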

Serum [14] = assay: Drug level in rat whole serum treated with methotrexate di-n-butyl ester measured after 1 hr by TLC analysis; format: ADME, cell-free; summary of the method: as §2
L1210 [15] = assay: Antitumor activity against mouse L1210 cells allografted in mouse assessed as increase in life span at 0.18 mg/kg, sc administered daily up to death started on day 5 post tumor implantation relative to control; format: functional; conditions: 120 h, route subcutaneous
L1210 [16] = assay: Antitumor activity against mouse L1210 cells allografted in mouse assessed as increase in life span at 200 mg/kg, ip qd administered every 3 days for 7 days relative to control; format: functional; conditions: route intraperitoneal; summary of the method: as §1
L1210 [17] = assay: Antitumor activity against mouse L1210 cells allografted in mouse assessed as median survival time at 400 mg/kg, ip qd administered every 3 days for 7 days; format: functional; conditions: route intraperitoneal; summary of the method: as §3
L1210 [18] = assay: Antitumor activity against mouse L1210 cells allografted in mouse assessed as increase in life span at 50 mg/kg, ip qd administered every 3 days for 7 days relative to control; format: functional; conditions: route intraperitoneal; summary of the method: as §1
L1210 [19] = assay: Antitumor activity against mouse L1210 cells allografted in mouse assessed as median survival time at 100 mg/kg, ip qd administered every 3 days for 7 days; format: functional; conditions: route intraperitoneal; summary of the method: as §3
L1210 [20] = assay: Antitumor activity against mouse L1210 cells allografted in mouse assessed as median survival time at 50 mg/kg, ip qd administered every 3 days for 7 days; format: functional; conditions: route intraperitoneal; summary of the method: as §3
L1210 [21] = assay: Antitumor activity against mouse L1210 cells allografted in mouse assessed as increase in life span at 100 mg/kg, ip qd administered every 3 days for 7 days relative to control; format: functional; conditions: route intraperitoneal; summary of the method: as §1
L1210 [22] = assay: Antitumor activity against mouse L1210 cells allografted in mouse assessed as median survival time at 200 mg/kg, ip qd administered every 3 days for 7 days; format: functional; conditions: route intraperitoneal; summary of the method: as §3
L1210 [23] = assay: Antitumor activity against mouse L1210 cells allografted in mouse assessed as increase in life span at 400 mg/kg, ip qd administered every 3 days for 7 days relative to control; format: functional; conditions: route intraperitoneal; summary of the method: as §1
L1210 [24] = assay: Antitumor activity against mouse L1210 cells allografted in mouse assessed as increase in life span at 25 mg/kg, ip qd administered every 3 days for 7 days relative to control; format: functional; conditions: route intraperitoneal; summary of the method: as §1
L1210 [25] = assay: Antitumor activity against mouse L1210 cells allografted in mouse assessed as median survival time at 25 mg/kg, ip qd administered every 3 days for 7 days; format: functional; conditions: route intraperitoneal; summary of the method: as §3
Liver = assay: Prodrug conversion in mouse liver assessed as formation of methotrexate at 100 mg/kg, ip measured after 6 to 24 hrs by TLC analysis; format: ADME, organism-based; set-up: dose 100 mg/kg, route intraperitoneal; conditions: in vivo
Plasma [26] = assay: Prodrug conversion in mouse plasma assessed as formation of methotrexate at 100 mg/kg, ip measured after 6 to 24 hrs by TLC analysis; format: ADME, organism-based; set-up: dose 100 mg/kg, route intraperitoneal; conditions: in vivo; summary of the method: as §5

Sequence of Dihydrofolate reductase (Lactobacillus casei) (P00381 whole entry): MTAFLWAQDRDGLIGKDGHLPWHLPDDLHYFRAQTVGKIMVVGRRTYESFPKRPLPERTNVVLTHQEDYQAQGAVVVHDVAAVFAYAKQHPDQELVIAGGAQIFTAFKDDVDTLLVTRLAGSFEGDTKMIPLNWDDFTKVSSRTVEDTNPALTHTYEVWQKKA

CCCNC(=O)CC[C@H](NC(=O)c1ccc(N(C)Cc2cnc3nc(N)nc(N)c3n2)cc1)C(=O)NCCC
ILS at 225 mg/kg (L1210 [1]): 27% | ILS at 350 mg/kg (L1210 [2]): 18% | ID50 [3]: 1.8 ×10⁻⁷ M | Drug metabolism (Serum [4]): metabolite_notdetected | MST (L1210 [5]): 14 days | MST (L1210 [6]): 13 days | IC50 (CCRF-CEM): 7 µg/mL (≈ 13 µM) | ILS at 150 mg/kg (L1210 [7]): 0% | MST (L1210 [8]): 11 days | ILS at 525 mg/kg (L1210 [9]): 18% | MST (L1210 [10]): 13 days

CN(Cc1cnc2nc(N)nc(N)c2n1)c1ccc(C(=O)N[C@@H](CCC(=O)NC2CCCCC2)C(=O)NC2CCCCC2)cc1
Activity (L1210 [11]): inactive | Activity (Mus musculus): Toxic | IC50 (CCRF-CEM): 1 µg/mL (≈ 1.62 µM) | IC50 [12]: 0.22 µg/mL (≈ 0.357 µM)

CN(Cc1cnc2nc(N)nc(N)c2n1)c1ccc(C(=O)N[C@@H](CCC(=O)O)C(=O)O)cc1 [METHOTREXATE]
Drug metabolism (Plasma [13]): metabolite_detected | IC50 (CCRF-CEM): 0.003 µg/mL (≈ 0.0066 µM) | IC50 [12]: 0.003 µg/mL (≈ 0.0066 µM) | Drug metabolism (Serum [14]): metabolite_detected

Nc1nc(N)c2nc(CNc3ccc(C(=O)N[C@@H](CCC(=O)O)C(=O)O)cc3)cnc2n1 [AMINOPTERIN]
ILS at 0.18 mg/kg (L1210 [15]): 30%

CN(Cc1cnc2nc(N)nc(N)c2n1)c1ccc(C(=O)N[C@@H](CCC(=O)NCc2ccccc2)C(=O)NCc2ccccc2)cc1
ILS at 200 mg/kg (L1210 [16]): 0% | MST (L1210 [17]): 8 days | ILS at 50 mg/kg (L1210 [18]): 44% | Drug metabolism (Serum [4]): metabolite_notdetected | MST (L1210 [19]): 13 days | MST (L1210 [20]): 13 days | ILS at 100 mg/kg (L1210 [21]): 44% | MST (L1210 [22]): 9 days | ILS at 400 mg/kg (L1210 [23]): -11% | ILS at 25 mg/kg (L1210 [24]): 33% | IC50 (CCRF-CEM): 7.6 µg/mL (≈ 12 µM) | MST (L1210 [25]): 12 days | ILS at 150 mg/kg (L1210 [7]): 66% | MST (L1210 [8]): 15 days | IC50 [12]: 2.5 µg/mL (≈ 3.95 µM) | Drug metabolism (Liver): metabolite_detected | Drug metabolism (Plasma [26]): metabolite_detected

CN(C)CCNC(=O)CC[C@H](NC(=O)c1ccc(N(C)Cc2cnc3nc(N)nc(N)c3n2)cc1)C(=O)NCCN(C)C
IC50 (CCRF-CEM): > 10 µg/mL

COc1ccc(CCNC(=O)CC[C@H](NC(=O)c2ccc(N(C)Cc3cnc4nc(N)nc(N)c4n3)cc2)C(=O)NCCc2ccc(OC)c(OC)c2)cc1OC
IC50 (CCRF-CEM): > 10 µg/mL

CN(Cc1cnc2nc(N)nc(N)c2n1)c1ccc(C(=O)N[C@@H](CCC(=O)N2CCCC2)C(=O)N2CCCC2)cc1
Activity (L1210 [11]): inactive | Activity (Mus musculus): Toxic

CN(Cc1cnc2nc(N)nc(N)c2n1)c1ccc(C(=O)N[C@@H](CCC(=O)NCCCO)C(=O)NCCCO)cc1
IC50 (CCRF-CEM): > 10 µg/mL
